Experimental data: ChEMBL document CHEMBL1821616, “New insights into the structural requirements for pro-apoptotic agents based on 2,4-diaminoquinazoline, 2,4-diaminopyrido[2,3-d]pyrimidine and 2,4-diaminopyrimidine derivatives” (Eur J Med Chem, 2011)
The source made the active and inactive calls. The rule behind the calls is not given here.

How the values were obtained:
[1] = Cytotoxicity against human CRL11233 cells assessed as cell survival at 20 to 100 uM after 72 hrs by neutral red dye assay; type: cell-based; details: read-out: Survival
Procedure, shortened: (§1)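 The non-tumoral lines were grown with 10% FBS plus penicillin/streptomycin, as monolayers at 37 °C in 5% CO2: CRL-8799 in MEG medium and CRL-11233 in BEGM. Compounds in DMSO (≤0.5% v/v final) were applied for 72 h. Survival was read by neutral red uptake against 0.5% DMSO solvent-treated controls, as the mean of triplicates.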

MDA-MB-231 [2] = test: Induction of apoptosis in human MDA-MB-231 cells assessed as DNA fragmentation after 24 hrs by ELISA relative to control; type: functional
Procedure, shortened: (§2)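 DNA fragmentation was measured with the Cell Death Detection ELISA Plus kit after treatment of cultured tumour cells. The signal is expressed relative to untreated control cultures, which are set to 1.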

HT-29 [3] = test: Cytotoxicity against human HT-29 cells assessed as cell survival at 100 uM after 72 hrs by neutral red dye assay; type: functional; details: HT-29, 72 h, read-out: Survival
Procedure, shortened: (§3)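 HT-29 and T-24 cells were grown in McCoy's medium and MDA-MB-231 in Leibovitz, each with 10% FBS plus penicillin/streptomycin, as monolayers at 37 °C in 5% CO2. Compounds in DMSO (≤0.5% v/v final) were applied for 72 h. Survival was read by neutral red uptake against 0.5% DMSO-treated cells, as the mean of triplicates.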

T-24 [4] = test: Induction of apoptosis in human T24 cells assessed as DNA fragmentation after 48 hrs by ELISA relative to control; type: functional; procedure, shortened: as §2
MDA-MB-231 [5] = test: Cytotoxicity against human MDA-MB-231 cells assessed as cell survival at 100 uM after 72 hrs by neutral red dye assay; type: functional; details: MDA-MB-231, 72 h, read-out: Survival; procedure, shortened: as §3
T-24 [6] = test: Cytotoxicity against human T24 cells assessed as cell survival at 100 uM after 72 hrs by neutral red dye assay; type: functional; details: T-24, 72 h, read-out: Survival; procedure, shortened: as §3
[7] = Cytotoxicity against human CRL8799 cells assessed as cell survival at 20 to 100 uM after 72 hrs by neutral red dye assay; type: cell-based; details: read-out: Survival; procedure, shortened: as §1
HT-29 [8] = test: Cytotoxicity against human HT-29 cells after 72 hrs by neutral red dye assay; type: functional, cell-based; details: HT-29, 72 h
Procedure, shortened: (§4)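 Human tumour cells were grown as monolayers with 10% FBS and penicillin/streptomycin at 37 °C in 5% CO2 (HT-29 and T-24 in McCoy's, MDA-MB-231 in Leibovitz). They were exposed to compound in DMSO (≤0.5% v/v final) at screening concentrations of 20 and 100 μM for 72 h and read by neutral red uptake. Survival is relative to cells given DMSO only, in triplicate.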

T-24 [9] = test: Cytotoxicity against human T24 cells after 72 hrs by neutral red dye assay; type: functional, cell-based; details: T-24, 72 h; procedure, shortened: as §4
MDA-MB-231 [10] = test: Cytotoxicity against human MDA-MB-231 cells after 72 hrs by neutral red dye assay; type: functional, cell-based; details: MDA-MB-231, 72 h; procedure, shortened: as §4
HT-29 [11] = test: Induction of apoptosis in human HT-29 cells assessed as DNA fragmentation after 48 hrs by ELISA relative to control; type: functional; procedure, shortened: as §2

SMILES | viability at 72 h, up to 100 µM [1] | Activity (MDA-MB-231 [2]) | viability at 100 µM (HT-29 [3]) | fold change (FC) (T-24 [4]) | viability at 100 µM (MDA-MB-231 [5]) | viability at 100 µM (T-24 [6]) | viability at 72 h, up to 100 µM [7] | IC50 (HT-29 [8]) | IC50 (T-24 [9]) | IC50 (MDA-MB-231 [10]) | fold change (FC) (HT-29 [11]) | Activity (HT-29 [11]) | Activity (T-24 [4]) | fold change (FC) (MDA-MB-231 [2])
Brc1ccc(CCNc2nc(NCCc3ccc(Br)cc3)c3cccnc3n2)cc1 | 100% | inactive | < 45% | 1.5 | < 45% | < 45% | 90% | 4.1 µM | 11.5 µM | 2.7 µM | 7.2 | – | – | –
Clc1ccc(CNc2nc(NCc3ccc(Cl)cc3)c3ccccc3n2)cc1 | 0% | inactive | < 45% | 2 | < 45% | < 45% | 0% | 5.89 µM | 6.41 µM | 4.26 µM | – | inactive | – | –
CCCCCCNc1nc(SCCCCC)nc2ncccc12 | – | – | < 45% | – | < 45% | < 45% | – | 18.4 µM | 18.5 µM | 9 µM | – | inactive | inactive | –
CCCCCCNc1nc(NCCCCCC)c2cccnc2n1 | – | – | < 45% | – | < 45% | < 45% | – | 4.23 µM | 4.6 µM | 2.1 µM | – | – | – | –
CCCCCCNc1nc(SC(C)C)nc2ncccc12 | – | – | < 45% | 1.6 | < 45% | < 45% | – | 20.2 µM | 15.8 µM | 4.5 µM | – | – | – | 2.9
CCCCCCNc1nc(NCCCCCC)c2ccccc2n1 | 0% | inactive | < 45% | – | < 45% | < 45% | 2% | 5.81 µM | 23.3 µM | 7.56 µM | – | inactive | inactive | –
CCCCNc1nc(SCCCC)nc2ncccc12 | – | – | < 45% | 3.7 | < 45% | < 45% | – | 13.6 µM | 10.6 µM | 8.4 µM | – | inactive | – | –
CCCCNc1nc(SC(C)C)nc2ncccc12 | – | – | < 45% | – | < 45% | < 45% | – | 32.1 µM | 12.3 µM | 15.7 µM | – | inactive | inactive | 1.3
CCCCCCCNc1nc(SC(C)C)nc2ncccc12 | – | – | < 45% | 1.5 | < 45% | < 45% | – | 24.4 µM | 8 µM | 7 µM | – | inactive | – | –
Clc1ccc(CNc2ccnc(NCc3ccc(Cl)cc3)n2)cc1 | – | – | < 45% | – | < 45% | < 45% | 0% | 9.8 µM | 8.5 µM | 2 µM | 2.7 | – | inactive | 2.2
CCNc1nc(SCC)nc2ncccc12 | – | – | < 45% | 1.3 | < 45% | < 45% | – | 26.2 µM | 20.1 µM | 18.7 µM | – | inactive | – | 2
COc1ccc(CNc2ccnc(NCc3ccc(OC)cc3)n2)cc1 | – | – | < 45% | 1.5 | < 45% | < 45% | 0% | 12.6 µM | 18.7 µM | 1.5 µM | 1.9 | – | – | 2.4
CCCCNc1nc(SCC)nc2ncccc12 | – | – | < 45% | 1.5 | < 45% | < 45% | – | 25.3 µM | 20.9 µM | 9.2 µM | 1.2 | – | – | 2.2
